mABHD4 FP: inhibits mouse alpha/beta hydrolase domain 4 | Q8VD66 | AID 720543 | 0.54% of 370,000 active | inhibition, % at 8.92 µM | purified mABHD4, FP-Rh probe fluorescence polarization;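 active = inhibition exceeding the mean over every tested compound plus 3 SD, cut at about 30% in these data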
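Assay system: Wild-type mouse ABHD4 protein | Medium: HEPES pH 7.0 buffer, 150 mM NaCl, 0.01% Pluronic F-127 | Incubation: Enzyme–compound pre-incubation 45 min, then probe 60 min, both 25 °C | Technique: Fluorescence polarization with parallel and perpendicular emission, 525/598 nm | Evaluation: % inhibition of FP-Rh probe binding versus controls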
SIAE inh: blocks human sialic acid acetylesterase | Q9HAT2 | SIAE FP-Rh probe binding, fluorescence polarization | inhibition, % at 9.66 µM | 0.69% of 370,000 active;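 active = inhibition above a cutoff: mean of compounds within the control limits plus 3 SD of those, cut at about 17% in these data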
Target sequence (Q9HAT2 whole entry, looked up): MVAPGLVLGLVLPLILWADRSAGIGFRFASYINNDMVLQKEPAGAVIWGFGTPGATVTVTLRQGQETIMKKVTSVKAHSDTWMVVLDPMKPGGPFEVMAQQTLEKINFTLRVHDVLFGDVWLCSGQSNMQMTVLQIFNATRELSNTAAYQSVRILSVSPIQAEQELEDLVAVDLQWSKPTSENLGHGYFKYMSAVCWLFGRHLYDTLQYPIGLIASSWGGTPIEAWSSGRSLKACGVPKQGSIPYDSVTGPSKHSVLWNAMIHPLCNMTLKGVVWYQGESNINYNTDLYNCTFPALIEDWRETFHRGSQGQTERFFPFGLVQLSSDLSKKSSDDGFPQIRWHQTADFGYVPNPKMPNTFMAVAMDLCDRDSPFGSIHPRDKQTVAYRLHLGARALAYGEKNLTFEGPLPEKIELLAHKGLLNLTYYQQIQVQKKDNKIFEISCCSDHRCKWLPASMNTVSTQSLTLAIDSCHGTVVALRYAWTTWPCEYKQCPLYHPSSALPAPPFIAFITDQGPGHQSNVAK
PRMT1 FP inh: blocks human protein arginine methyltransferase 1; Q99873; recombinant PRMT1, activity-based probe fluorescence polarization; inhibition, % at 2.79 µM; 1.3% of 370,000 active;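 active = inhibition above about 21% made by adding two undisclosed values, limit read from the data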
HTRA1 inh: inhibitors of human serine peptidase HTRA1 | Q92743 | recombinant HTRA1, FP-rhodamine activity-based probe, fluorescence polarization | inhibition, % at 5.96 µM | 0.5% of 340,000 active | AID 504803; in the data active = inhibition above about 36%
TCR-CD3 inh: blocks the human TCR-CD3 interaction | TAMRA-labeled TCR probe fluorescence, biochemical | inhibition, % at 9.4 µM | 0.37% of 360,000 active;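 note: recombinant mutant TCR 2C K166C tagged with TAMRA read by polarization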
HTRA1 inh conf: HTRA1 (human) inhibition, confirmation; shares compounds with HTRA1 inh; recombinant HTRA1, FP-rhodamine activity-based probe, fluorescence polarization; inhibition, % at 5.96 µM; 66% of 1,600 active; AID 540248;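 active = mean inhibition over three repeats above a set limit taken from the earlier primary screen, cut at about 37% in these data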;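 note: inhibitors block probe binding so polarization drops and inhibition rises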
BSA TAMRA ctr: BSA probe counter-screen for TCR-CD3 inhibitors | shares compounds with TCR-CD3 inh | TAMRA-labeled BSA probe fluorescence counterscreen | inhibition, % at 9.4 µM | 10% of 1,200 active | AID 652035; in the data active = inhibition above about 23%
TCR-CD3 conf: TCR-CD3 interaction inhibition, confirmation; 48% of 1,200 active; TAMRA-labeled TCR probe fluorescence binding assay; shares compounds with TCR-CD3 inh; AID 652036; inhibition, % at 9.4 µM
PRMT1 inh conf: confirmation of human PRMT1 inhibitors. 42% of 3,300 active. recombinant His-PRMT1, activity-based probe fluorescence polarization. shares compounds with PRMT1 FP inh. AID 687036. inhibition, % at 2.79 µM;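 active = mean inhibition across replicates above the hit cutoff derived for the earlier primary screen, cut at about 22% in these data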
mABHD4 conf: ABHD4 (mouse) inhibition, FP confirmation | 55% of 1,800 active | shares compounds with mABHD4 FP | inhibition, % at 8.92 µM | AID 720658 | purified mABHD4, FP-Rh probe fluorescence polarization;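 active = mean inhibition across replicates above the hit cutoff set in the primary screen, cut at about 30% in these data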
Hits are given with their value; - = inactive; . = not tested or not shown. The list is not random: actives were taken first. Their share in the collection is about 2.6%. Cut-off read from the data, not from the text of the source, unless noted: active = inhibition above about 19%; inactive = the rest.

SMILES	mABHD4 FP	SIAE inh	PRMT1 FP inh	HTRA1 inh	TCR-CD3 inh	HTRA1 inh conf	mABHD4 conf	others
Cc1cc(N2CCN(C(=O)OC(C)(C)C)C[C@@H]2C)ccc1N1CCN(Cc2ccccc2)[C@H](C)C1	-	-	-	.	-	.	.
Oc1ccc(-c2csc(-c3ccccc3)n2)cc1O	31	-	-	59	-	48	31
Cc1cccc(N/N=C/c2ccc(O)c(O)c2O)c1	36	-	33	59	-	62	35
Cc1ccc(Nc2ccc(N)cc2S(=O)(=O)O)cc1	65	-	33	80	-	-	-	PRMT1 inh conf=-
Oc1ccccc1-c1csc(-c2ccccc2)n1	-	-	-	-	-	.	.
NC(=O)NC(=O)C(Nc1ccc(N2CCCCC2)cc1)c1ccccc1 (stereo unspecified)	40	-	-	52	-	-	-
O=S(c1ccccc1O)S(=O)c1ccccc1O (stereo unspecified)	37	-	88	40	-	-	34	PRMT1 inh conf=95
Nc1cc2cccnc2cc1Cl	53	-	-	46	19	-	36	BSA TAMRA ctr=-;TCR-CD3 conf=-
CN(C)Cc1cn(-c2cccc(-c3noc4c3C(=O)N(CC(=O)N3CCOCC3)CC4)c2)nn1	-	-	-	.	.	.	.
CCCCC(=O)N1CCC(NS(=O)(=O)c2ccc3c(c2)CCN3C(C)=O)CC1	-	-	-	.	.	.	.
O=[N+]([O-])c1cc(/C=N\Nc2nc(-c3ccccc3)cs2)ccc1O	42	-	-	47	-	50	61
O=[N+]([O-])c1ccccc1C1Nc2cccc3cccc(c23)N1	53	-	29	51	-	-	55
Cc1ccc(NC2=C(Cl)C(=O)OC2NC(=O)c2ccccc2)cc1 (stereo unspecified)	-	-	-	-	-	.	.
O=C1CC(N(O)c2ccccc2)C(=O)N1c1ccc(Cl)c(Cl)c1 (stereo unspecified)	46	-	-	60	24	-	89	BSA TAMRA ctr=-;TCR-CD3 conf=-
Cc1cccc(N=NC(=S)NNc2cccc(C)c2)c1	32	-	-	36	-	45	58
O=c1oc2ccccc2c(O)c1Cc1cc(Cl)c2cccnc2c1O	33	-	-	52	-	54	-
COc1ccc(Cn2nnnc2C(C(C)C)N2CCN(c3ccccc3OC)CC2)cc1 (stereo unspecified)	-	-	-	-	-	.	.
CC1(C)Cc2c(c(-c3ccco3)nc3sc4c(NCCCO)ncnc4c23)CO1	-	-	-	-	-	.	.
CCOc1ccc(/C=C/C(=O)OC(C)C(=O)NC2CCCCC2C)cc1OC (stereo unspecified)	-	-	-	-	-	.	.
COc1cccc(C2CC(=O)N3CN(c4ccccc4F)CSC3=C2C#N)c1 (stereo unspecified)	-	-	-	-	-	.	.
Oc1ccc(C2C[C@H]3CC[C@@H]2C3)cc1O (stereo partly specified)	30	-	-	51	-	76	-
O=S(=O)(c1ccc2nc(-c3ccco3)c(-c3ccco3)nc2c1)N1CCOCC1	56	-	52	41	-	-	-	PRMT1 inh conf=69
CCOC(=O)c1c(N)sc(=S)c2c1CCC2	42	-	27	38	-	-	-	PRMT1 inh conf=-
Cc1nc2c(C)cccn2c(=O)c1NC(=O)c1cccc2ccccc12	-	-	-	-	-	.	.
Nc1ccc(Nc2ccccc2)c(S(=O)(=O)O)c1	63	-	37	58	22	-	44	BSA TAMRA ctr=-;TCR-CD3 conf=-;PRMT1 inh conf=-
O=C1NC(=Nc2ccc(O)cc2)S/C1=C/c1ccco1	-	-	-	-	-	.	.
COc1ccc(NC(=S)NNc2ccc(S(=O)(=O)Nc3ccccc3C(=O)O)cc2[N+](=O)[O-])cc1	74	-	-	74	-	73	96
Cc1cccc(NNC(=O)C(=O)NNc2cccc(C)c2)c1	-	-	-	.	-	.	.
O=C(/C=C/c1ccc(O)c(O)c1)NC(=O)c1ccccc1O	57	-	-	65	24	62	36	BSA TAMRA ctr=-;TCR-CD3 conf=21
COc1ccccc1C(=O)NC(CCSC)C(=O)NNC(=O)C(C)Oc1ccccc1F (stereo unspecified)	-	-	-	-	-	.	.

Source: PubChem BioAssay
